Experimental findings from PMC3812312 (Journal of medicinal chemistry, 2013) are described below.

“Also recorded” adds a separate entry of the source.

The target in series [1] is human ERβ LBD (Homo sapiens, UniProt Q92731). The series is described as follows: ERβ agonist luciferase reporter assay in HEK 293T cells. It counts as cell-based. The following applies: 10 μM; for ERβ agonist activity: HEK-luciferase assay; for ER subtype preference (ratio of ERα to ERβ agonist activity): agonist assay.
Sequence of human ERβ LBD (Q92731 263-530): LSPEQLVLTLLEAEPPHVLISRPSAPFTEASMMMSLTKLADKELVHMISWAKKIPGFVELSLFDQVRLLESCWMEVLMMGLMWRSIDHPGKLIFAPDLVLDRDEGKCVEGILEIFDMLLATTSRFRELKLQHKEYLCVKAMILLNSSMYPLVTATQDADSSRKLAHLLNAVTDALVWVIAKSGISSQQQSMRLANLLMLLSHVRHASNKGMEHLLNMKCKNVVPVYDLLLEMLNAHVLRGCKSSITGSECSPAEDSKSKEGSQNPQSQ
Series [2] deals with human recombinant HDAC1 (Homo sapiens, UniProt Q13547). Kind of series: HDAC activity assay. It counts as biochemical. The following applies: HDAC isoforms 1, 6 and 8 tested.
Sequence of human recombinant HDAC1 (Q13547 whole entry, canonical isoform): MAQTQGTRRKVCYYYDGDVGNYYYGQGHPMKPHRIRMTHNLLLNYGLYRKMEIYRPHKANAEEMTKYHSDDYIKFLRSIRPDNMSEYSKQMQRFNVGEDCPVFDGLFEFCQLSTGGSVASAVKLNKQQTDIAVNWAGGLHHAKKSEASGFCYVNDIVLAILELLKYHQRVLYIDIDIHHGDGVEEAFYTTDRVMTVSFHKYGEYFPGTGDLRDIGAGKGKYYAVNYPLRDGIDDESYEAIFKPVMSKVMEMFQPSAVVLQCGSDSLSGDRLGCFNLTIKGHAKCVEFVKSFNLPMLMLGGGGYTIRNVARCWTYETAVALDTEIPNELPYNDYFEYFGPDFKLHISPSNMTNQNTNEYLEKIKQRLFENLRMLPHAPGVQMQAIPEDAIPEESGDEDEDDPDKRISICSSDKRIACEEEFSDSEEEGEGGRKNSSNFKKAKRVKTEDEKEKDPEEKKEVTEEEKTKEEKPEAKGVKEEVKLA
The subject of series [3] is MDA-MB-231 cells. Kind of series: Cell viability assay. It counts as cell-based. The following applies: 72 hours after drug dosing; ERα−/β− breast cancer. The method in brief:
(§1)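 Cell lines: MCF-7 (gift) and MDA-MB-231, DU145 and Vero (ATCC), kept in EMEM with 10% FBS, with or without antibiotics, at 37 °C under 5% CO2. Cells exposed to test compound in duplicate for 72 h; viability read by MTS and MTT colorimetric assays per manufacturer's instructions. IC50 obtained by logit plot analysis.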

For series [4], the system named is DU145 cells. The series is described as follows: Cell viability assay. It counts as cell-based. The following applies: 72 hours after drug dosing; metastatic prostate cancer. The method in brief: as §1
Series [5] has as its target T1, human ERα ligand binding domain (Homo sapiens, UniProt P03372).
T1 sequence (P03372 301-595): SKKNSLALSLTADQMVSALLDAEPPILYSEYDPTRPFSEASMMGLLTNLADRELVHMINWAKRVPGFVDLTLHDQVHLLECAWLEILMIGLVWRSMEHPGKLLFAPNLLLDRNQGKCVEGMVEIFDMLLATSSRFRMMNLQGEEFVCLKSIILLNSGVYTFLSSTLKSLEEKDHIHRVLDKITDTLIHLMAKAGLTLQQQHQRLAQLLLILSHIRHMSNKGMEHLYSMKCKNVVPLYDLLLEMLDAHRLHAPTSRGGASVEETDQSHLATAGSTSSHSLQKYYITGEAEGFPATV
Kind of series: ERα agonist luciferase reporter assay in HEK 293T cells. It counts as cell-based. The following applies: 10 μM, charcoal stripped serum. (A reporter such as luciferase makes a cellular process visible.)

Series [6] addresses T2, human recombinant HDAC8 (Homo sapiens, UniProt Q9BY41).
T2 sequence (Q9BY41 1-377): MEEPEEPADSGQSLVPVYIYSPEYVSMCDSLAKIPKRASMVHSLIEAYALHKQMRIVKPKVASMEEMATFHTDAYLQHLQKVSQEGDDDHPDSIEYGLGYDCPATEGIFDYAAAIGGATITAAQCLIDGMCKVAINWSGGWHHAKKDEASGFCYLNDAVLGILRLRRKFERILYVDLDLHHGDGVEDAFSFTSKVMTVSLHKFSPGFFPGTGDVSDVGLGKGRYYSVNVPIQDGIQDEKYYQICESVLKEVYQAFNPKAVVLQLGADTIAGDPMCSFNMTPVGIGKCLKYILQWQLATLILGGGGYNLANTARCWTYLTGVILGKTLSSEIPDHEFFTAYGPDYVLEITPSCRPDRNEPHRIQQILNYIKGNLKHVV
Kind of series: HDAC activity assay. In kind it is biochemical. The following applies: maximum concentration tested 100 μM.

Series [7] has as its system human recombinant HDAC6. The series is described as follows: HDAC activity assay. It counts as biochemical. The following applies: HDAC6 vs HDAC1 and HDAC8. The method, boiled down:
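Run under contract. Human recombinant HDAC1, HDAC6 or HDAC8 incubated with HDAC substrate, 5 μg BSA and serial dilutions of test compound (DMSO stocks; 1% DMSO final, top 100 μM) in duplicate, 37 °C, 30 min. Developer added for 15 min at room temperature; fluorescence ex 360/em 460 nm.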

Series [8] concerns MCF-7 cells. Kind of series: Cell viability assay. In kind it is cell-based, human.
Series [9] deals with VERO cells. The series is described as follows: Cell viability assay. It counts as cell-based. The following applies: VERO versus MCF-7.

For the compound `C[C@]12CC[C@@H]3c4ccc(O)cc4CC[C@H]3[C@@H]1CC[C@@]2(O)c1cn(CCCCCC(=O)NO)nn1` [1c, 6-(4-((8R,9S,13S,14S,17S)-3,17-dihydroxy-13-methyl-7,8,9,11,12,13,14,15,16,17-decahydro-6H-cyclopenta[a]phenanthren-17-yl)-1H-1,2,3-triazol-1-yl)-N-hydroxyhexanamide], in [1], the ERβ agonist activity entry is recorded as “significant ERβ activation” and the “ER subtype preference (ratio of ERα to ERβ agonist activity)” value is on record as “preferentially bind ERβ”. Also, the “HDAC inhibition activity, overall (isoform not given)” value in [2] was “most potent HDACi; also recorded: nM HDACi potency”. Also, the “antiproliferative activity IC50, MDA-MB-231” value in series [3] is given as “inhibit the growth of MDA-MB-231”. The “antiproliferative activity IC50, DU145” value in series [4] is “evidence of DU145 cell growth inhibition”.

Take `C[C@]12CC[C@@H]3c4ccc(O)cc4CC[C@H]3[C@@H]1CC[C@@]2(O)c1cn(CCCCCCC(=O)NO)nn1` [1d, 7-(4-((8R,9S,13S,14S,17S)-3,17-dihydroxy-13-methyl-7,8,9,11,12,13,14,15,16,17-decahydro-6H-cyclopenta[a]phenanthren-17-yl)-1H-1,2,3-triazol-1-yl)-N-hydroxyheptanamide]: in [5], the “ERα agonist activity (fold activation, relative to control no drug)” value is “most significant ERα agonist effect”. Moreover, in [1], the ERβ agonist activity entry was “significant ERβ activation” and the “ER subtype preference (ratio of ERα to ERβ agonist activity)” value is “preferentially bind ERβ”. The “HDAC inhibition activity, overall (isoform not given)” value in series [2] is “most potent HDACi; also recorded: nM HDACi potency”. Further, the “HDAC8 inhibition IC50” value in [6] was “order of magnitude greater HDAC8 inhibition”. In [3], the “antiproliferative activity IC50, MDA-MB-231” value was “inhibit the growth of MDA-MB-231”. Moreover, the “antiproliferative activity IC50, DU145” value in series [4] is listed as “evidence of DU145 cell growth inhibition”.

Consider `C[C@]12CC[C@@H]3c4ccc(O)cc4CC[C@H]3[C@@H]1CC[C@@]2(O)c1cn(CCCCC(=O)NO)nn1` [1b, 5-(4-((8R,9S,13S,14S,17S)-3,17-dihydroxy-13-methyl-7,8,9,11,12,13,14,15,16,17-decahydro-6H-cyclopenta[a]phenanthren-17-yl)-1H-1,2,3-triazol-1-yl)-N-hydroxypentanamide], for which the “ERα agonist activity (fold activation, relative to control no drug)” value in series [5] is recorded as “most significant ERα agonist effect”.

On to `CC/C(=C(\c1ccccc1)c1ccc(OCCN(C)Cc2ccc(NC(=O)CCCCCCC(=O)NO)cc2)cc1)c1ccccc1` [compound 3, Tamoxifen-SAHA Conjugate], for which the HDAC isoform selectivity entry in series [7] was “selective for HDAC6”. Moreover, in series [8], the “potency relative to SAHA against MCF-7 (fold less potent)” value is “equipotent to SAHA”. Moreover, the “in vitro therapeutic index (IVTI)” value in series [9] is “greater IVTI”.

`CC/C(=C(\c1ccccc1)c1ccc(OCCN(C)Cc2ccc(-c3cn(CCCCCC(=O)NO)nn3)cc2)cc1)c1ccccc1` [compound 2, Tamoxifen-Triazolylhydroxamic acid]: the “potency relative to SAHA against MCF-7 (fold less potent)” value in [8] is given as “about 1.7 fold”. The “in vitro therapeutic index (IVTI)” value in [9] is reported as “greater IVTI”.

As for `C[C@]12CC[C@@H]3c4ccc(O)cc4CC[C@H]3[C@@H]1CC[C@@]2(O)c1cn(CCCCCCCC(=O)NO)nn1` [1e, 8-(4-((8R,9S,13S,14S,17S)-3,17-dihydroxy-13-methyl-7,8,9,11,12,13,14,15,16,17-decahydro-6H-cyclopenta[a]phenanthren-17-yl)-1H-1,2,3-triazol-1-yl)-N-hydroxyoctannamide], in [1], the “ER subtype preference (ratio of ERα to ERβ agonist activity)” value is “too weak in vitro to have an obvious preference”. The “HDAC inhibition activity, overall (isoform not given)” value in [2] is “poor HDAC inhibition profile”.

With `C[C@]12CC[C@@H]3c4ccc(O)cc4CC[C@H]3[C@@H]1CC[C@@]2(O)c1cn(CCCC(=O)NO)nn1` [1a, 4-(4-((8R,9S,13S,14S,17S)-3,17-dihydroxy-13-methyl-7,8,9,11,12,13,14,15,16,17-decahydro-6H-cyclopenta[a]phenanthren-17-yl)-1H-1,2,3-triazol-1-yl)-N-hydroxybutanamide], the “ER subtype preference (ratio of ERα to ERβ agonist activity)” value in [1] was “too weak in vitro to have an obvious preference”. In addition, the “HDAC inhibition activity, overall (isoform not given)” value in series [2] is on record as “most potent HDACi”. Further, in series [8] (72 hours after drug dosing, ERα+/β+ breast cancer), the “antiproliferative activity IC50, MCF-7” value was “comparable”. The “antiproliferative activity IC50, MDA-MB-231” value in series [3] is “comparable; also recorded: inhibit the growth of MDA-MB-231”. The “in vitro therapeutic index (IVTI)” value in series [9] is reported as “greater IVTI”.
